Data: ChEMBL document CHEMBL5096213 (Bioorg Med Chem, 2022)

How the values were obtained:
[1] = system: Mycobacterium tuberculosis; test: Binding affinity to Mycobacterium tuberculosis PanD assessed as change in entropy by isothermal titration calorimetry
Summary of the method: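 Mtb PanD (100 μM) in 50 mM Tris pH 7.5 titrated with 2 mM ligand by ITC at 20 °C. Buffer-versus-compound control heats subtracted. Isotherm fitted by least squares to a single-site binding model, which yields the thermodynamic parameters.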

[2] = Cytotoxicity against African green monkey Vero cells assessed as cell viability at 1.5 mM incubated for 24 hrs by XTT assay; assay type: toxicity, cell-based; conditions: chlorocebus sabaeus, read-out: Activity
Summary of the method: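 Vero cells in EMEM with 10% FBS and penicillin/streptomycin were seeded at 500–1000 cells/well. They were dosed from DMSO stocks (final DMSO 0.5%) over 20 μM to 1.5 mM and incubated 24 h at 37 °C, 10% CO2. XTT was added 2 h before read-out at 450 nm, with 660 nm background. Viability was blank-subtracted and normalized to DMSO-only wells as 100%. Values are the mean of two technical replicates.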

[3] = Binding affinity to Mycobacterium tuberculosis PanD assessed as dissociation constant by isothermal titration calorimetry
Summary of the method: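 ITC at 20 °C, 100 μM Mtb PanD titrated with 2 mM ligand, after desalting into 50 mM Tris pH 7.5. Buffer-versus-compound heats subtracted. KD obtained by least-squares fit of the binding isotherm to a single-site model.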

SMILES | TdeltaS [1] [kcal/mol] | viability at 24 h, 1500 µM [2] [%] | Kd [3] [µM]
O=C(O)c1cnccn1 [PYRAZINOIC ACID] | 3 | – | –
Nc1cnc(C(=O)O)cn1 | 0.6 | 50 | 37
Nc1nccnc1C(=O)O | -0.7 | 50 | 40
CCCNc1nccnc1C(=O)O | -5.7 | 50 | 7
O=C(O)c1nccnc1NCc1ccccc1 | – | 50 | –
O=C(O)c1nccnc1Nc1ccccc1 | -2.5 | – | 47
CC(C)Nc1nccnc1C(=O)O | – | 50 | > 100
